Results as given in ChEMBL document CHEMBL1126794, “2-(Quinuclidin-3-yl)pyrido[4,3-b]indol-1-ones and isoquinolin-1-ones. Potent conformationally restricted 5-HT3 receptor antagonists” (J Med Chem, 1993).

Assays:
[1] = target: T1, Serotonin 3 (5-HT3) receptor (Rattus norvegicus, UniProt P35563+Q9JJ16); assay: Binding affinity against 5-hydroxytryptamine 3 (5-HT3) receptor in rat brain cortical membranes using radioligand [3H]quipazine; assay type: cell membranes
T1 sequence (P35563 whole entry): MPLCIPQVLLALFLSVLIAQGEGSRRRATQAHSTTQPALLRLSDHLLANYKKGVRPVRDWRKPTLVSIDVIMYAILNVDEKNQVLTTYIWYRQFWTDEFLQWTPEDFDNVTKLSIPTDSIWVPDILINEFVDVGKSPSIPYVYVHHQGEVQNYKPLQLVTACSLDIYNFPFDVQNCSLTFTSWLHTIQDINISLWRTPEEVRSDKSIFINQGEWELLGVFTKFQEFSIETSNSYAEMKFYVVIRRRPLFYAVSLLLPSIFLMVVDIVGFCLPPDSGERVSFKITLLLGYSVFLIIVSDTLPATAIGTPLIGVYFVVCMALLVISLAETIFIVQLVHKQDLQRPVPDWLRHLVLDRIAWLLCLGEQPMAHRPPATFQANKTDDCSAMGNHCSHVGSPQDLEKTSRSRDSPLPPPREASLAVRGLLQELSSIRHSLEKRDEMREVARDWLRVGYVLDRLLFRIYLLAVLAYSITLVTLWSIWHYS
T1 sequence (Q9JJ16 whole entry): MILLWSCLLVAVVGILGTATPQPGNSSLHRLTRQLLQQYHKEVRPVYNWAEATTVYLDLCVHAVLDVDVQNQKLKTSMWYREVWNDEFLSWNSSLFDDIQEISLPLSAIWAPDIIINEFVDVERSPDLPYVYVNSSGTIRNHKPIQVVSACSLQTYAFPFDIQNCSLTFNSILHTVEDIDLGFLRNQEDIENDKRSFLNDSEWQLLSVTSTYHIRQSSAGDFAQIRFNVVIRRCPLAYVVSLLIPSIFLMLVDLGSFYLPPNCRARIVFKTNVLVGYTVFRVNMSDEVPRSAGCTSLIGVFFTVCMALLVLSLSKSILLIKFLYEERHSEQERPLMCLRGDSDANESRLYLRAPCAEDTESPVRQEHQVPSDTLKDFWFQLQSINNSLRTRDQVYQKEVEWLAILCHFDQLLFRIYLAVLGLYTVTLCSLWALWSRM
Method in brief: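 Rat cerebral cortex membranes, washed in 50 mM Tris pH 7.4, incubated 45 min at 25 °C in Tris-Krebs buffer pH 7.4 with 0.3–0.7 nM [3H]quipazine plus 0.1 μM paroxetine. Ten test concentrations from 1e-12 to 1e-4 M. Nonspecific binding defined with 1.0 μM racemic zacopride. Filtration, scintillation counting, IC50 by iterative fit, Ki by Cheng-Prusoff. Means of ≥3 determinations, or of two.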

Rattus norvegicus [2] = assay: Potency to inhibit bradycardiac effect measured by Von Bezold-Jarisch assay in 8 anesthetized rats; assay type: functional; details: read-out: ID50 (the source's name)
Method in brief: (§1)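 Male Sprague-Dawley rats, 250–380 g, under urethane (1.5 g/kg ip), with cannulated trachea and femoral veins; heart rate recorded by ECG. Lowest consistent bradycardic dose of 2-methyl-5-HT titrated iv, then given every 12 min. Increasing iv doses given 5 min before each challenge, with saline vehicle group.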

Rattus norvegicus [3] = assay: Potency to inhibit bradycardiac effect measured by Von Bezold-Jarisch assay in 4 anesthetized rats; assay type: functional; method in brief: as §1

| SMILES | Ki [1] | ED50 (Rattus norvegicus [2]) | ID50 (Rattus norvegicus [3]) |
| --- | --- | --- | --- |
| Cn1cc(C(=O)N[C@@H]2CN3CCC2CC3)c2ccccc21 | 0.398 nM |  |  |
| COc1cc(N)c(Cl)cc1C(=O)N[C@@H]1CN2CCC1CC2 | 0.251 nM |  |  |
| Cn1c2ccccc2c2c(=O)n([C@@H]3CN4CCC3CC4)ccc21 |  | 0.13 µg/kg |  |
| O=C(N[C@@H]1CN2CCC1CC2)c1c2n(c3ccccc13)CCCCC2 | 5.01 nM |  |  |
| Cc1c(C(=O)NC2CN3CCC2CC3)c2ccccc2n1C (stereo not drawn) | 39.8 nM |  |  |
| CCc1cccc(C(=O)N[C@@H]2CN3CCC2CC3)c1C | 501 nM |  |  |
| Cc1cccc2c(=O)n(C3CN4CCC3CC4)cc(C)c12.Cl (stereo not drawn) | 1 nM | 0.25 µg/kg |  |
| COc1cccc2c1CCN(C1CC3CCC(C1)N3C)C2=O (stereo not drawn) | 10 nM |  |  |
| O=C1c2ccccc2CCN1C1CN2CCC1CC2 (stereo not drawn) | 10 nM |  |  |
| O=c1c2ccccc2c(-c2ccccc2)cn1[C@@H]1CN2CCC1CC2 | 2.51 nM |  |  |
| COc1cccc2c(=O)n([C@@H]3CN4CCC3CC4)ccc12.Cl | 0.158 nM | 0.03 µg/kg |  |
| Cl.O=c1c2cccc3c2c(cn1[C@H]1CN2CCC1CC2)CCC3 | 7.94 nM |  | 2 pKi |
| COc1cccc2c(=O)n(C3CC4CCC(C3)N4C)ccc12 (stereo not drawn) | 2.51 nM |  |  |
| O=c1c2ccccc2ccn1[C@@H]1CN2CCC1CC2 | 3.98 nM |  |  |
| O=C(N[C@H]1CN2CCC1CC2)c1c2n(c3ccccc13)CCCC2 | 12.6 nM |  |  |
| COc1cccc(C(=O)N[C@@H]2CN3CCC2CC3)c1C | 398 nM |  |  |
| O=c1c2cccc3c2c(cn1[C@H]1CN2CCC1CC2)CC3 | 25.1 nM |  |  |
| COc1ccc2c3c(cn(C4CN5CCC4CC5)c(=O)c13)CCC2 (stereo not drawn) | 158 nM |  |  |
| COc1cccc2c1CCN(C1CN3CCC1CC3)C2=O (stereo not drawn) | 0.2 nM |  |  |
| CCc1cccc2c(=O)n([C@@H]3CN4CCC3CC4)ccc12.Cl | 0.2 nM | 0.13 µg/kg |  |
| Cl.O=c1c2cccc3c2c(cn1[C@@H]1CN2CCC1CC2)CCCC3 | 0.398 nM | 0.09 µg/kg |  |
| CCc1cccc2c1CCN(C1CN3CCC1CC3)C2=O.Cl (stereo not drawn) | 0.2 nM | 0.18 µg/kg |  |
